Experimental data as given in ChEMBL document CHEMBL4014335, “Activation of Phenyl 4-(2-Oxo-3-alkylimidazolidin-1-yl)benzenesulfonates Prodrugs by CYP1A1 as New Antimitotics Targeting Breast Cancer Cells” (J Med Chem, 2017).

Assays:
[1] = test system: MDA-MB-231; assay: Antiproliferative activity against ER/PR/HER2 deficient human MDA-MB-231 cells after 72 hrs by SRB assay; type: functional, cell-based; settings: MDA-MB-231, 72 h
Procedure, shortened: (§1)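 SRB antiproliferative assay (modified NCI protocol). Cells seeded per well (SK-BR-3, MDA-MB-231, T47D, HT-1080, HT-1080 CYP1A1 and empty-vector: 3.0 x 10^3; MDA-MB-468: 5.0 x 10^3; MCF7: 7.5 x 10^3), preincubated 24 h. DMSO-solubilized drug added at 0.75 to 1.0 x 10^5 nM, then 72 h. Fixed with cold 10% TCA, stained with 0.1% sulforhodamine B, absorbance read at 530-565 nm. At least two experiments, triplicate cultures.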

[2] = Selectivity ratio of IC50 for ER/PR/HER2 deficient human MDA-MB-231 cells to IC50 for ER/PR/HER2 expressing human T47D cells; type: functional
Procedure, shortened: (§2)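 Ratio is IC50 in reference line over IC50 in sensitive line. […] Cells in DMEM with 5% calf serum at 37 °C. At least two experiments, triplicate cultures; assay accepted when relative SD < 10%.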

[3] = Selectivity ratio of IC50 for ER/PR/HER2 deficient human MDA-MB-231 cells to IC50 for human MCF7 cells; type: functional; procedure, shortened: as §2
[4] = test system: MDA-MB-468; assay: Antiproliferative activity against ER/PR/HER2 deficient human MDA-MB-468 cells after 72 hrs by SRB assay; type: functional, cell-based; settings: MDA-MB-468, 72 h; procedure, shortened: as §1
[5] = molecular target: T1, Cytochrome P450 1A1 (Homo sapiens, UniProt P04798); assay: Inhibition of human supersomes CYP1A1-mediated 7-ethoxyresorufin conversion to fluorescent resorufin preincubated with 7-ethoxyresorufin for 5 mins followed by addition of NADPH regenerating system measured for 15 mins by EROD assay; type: ADME
T1 sequence (P04798 whole entry): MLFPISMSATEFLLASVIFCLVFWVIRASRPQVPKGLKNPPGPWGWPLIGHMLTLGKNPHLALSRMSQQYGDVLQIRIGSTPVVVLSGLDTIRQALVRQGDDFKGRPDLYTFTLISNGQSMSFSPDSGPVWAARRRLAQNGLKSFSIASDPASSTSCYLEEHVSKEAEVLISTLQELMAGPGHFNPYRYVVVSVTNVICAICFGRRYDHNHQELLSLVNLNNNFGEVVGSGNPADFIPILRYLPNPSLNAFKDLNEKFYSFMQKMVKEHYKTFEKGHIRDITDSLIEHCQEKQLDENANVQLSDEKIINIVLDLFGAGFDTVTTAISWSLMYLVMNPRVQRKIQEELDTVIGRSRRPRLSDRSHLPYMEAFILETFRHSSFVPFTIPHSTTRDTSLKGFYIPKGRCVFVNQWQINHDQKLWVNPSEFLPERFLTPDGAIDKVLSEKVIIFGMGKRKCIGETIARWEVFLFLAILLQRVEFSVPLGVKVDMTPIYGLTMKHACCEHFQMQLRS
Procedure, shortened: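 EROD assay with human CYP1A1 supersomes containing reductase, in potassium phosphate buffer. Drug final 32–31 600 nM and 7-ethoxyresorufin 94–3 000 nM, with 0.35% DMSO, preincubated 5 min at 37 °C. Reaction started with NADPH-regenerating system and 0.15 pmol CYP1A1 in 150 µL. Initial velocity taken from 1–5 min; Vmax and Km from Lineweaver-Burk plot.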

[6] = test system: MCF7; assay: Antiproliferative activity against human MCF7 cells after 72 hrs by SRB assay; type: functional, cell-based; settings: MCF7, 72 h; procedure, shortened: as §1
[7] = test system: HT-1080; assay: Antiproliferative activity against human HT1080 cells transfected with pCMV6-AC empty plasmid after 72 hrs by SRB assay; type: functional, cell-based; settings: HT-1080, 72 h; procedure, shortened: as §1
[8] = test system: T47D; assay: Antiproliferative activity against ER/PR/HER2 expressing human T47D cells after 72 hrs by SRB assay; type: functional, cell-based; procedure, shortened: as §1
[9] = Selectivity ratio of IC50 for ER/PR/HER2 deficient human MDA-MB-231 cells to IC50 for ER/PR/HER2 deficient human MDA-MB-468 cells; type: functional; procedure, shortened: as §2
[10] = test system: HT-1080; assay: Antiproliferative activity against human HT1080 cells transfected with CYP1A1 after 72 hrs by SRB assay; type: functional, cell-based; settings: HT-1080, 72 h; procedure, shortened: as §1
[11] = Selectivity ratio of IC50 for ER/PR/HER2 deficient human MDA-MB-231 cells to IC50 for ER/PR deficient and HER2 expressing human SKBR3 cells; type: functional; procedure, shortened: as §2
[12] = test system: SK-BR-3; assay: Antiproliferative activity against ER/PR deficient and HER2 expressing human SKBR3 cells after 72 hrs by SRB assay; type: functional, cell-based; settings: SK-BR-3, 72 h; procedure, shortened: as §1
[13] = test system: HT-1080; assay: Selectivity ratio of IC50 for HT1080 cells transfected with pCMV6-AC empty plasmid to IC50 for human HT1080 cells transfected with CYP1A1; type: functional
Procedure, shortened: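 Ratio is IC50 (HT-1080 empty vector) over IC50 (HT-1080 CYP1A1). Both lines stably transfected (pCMV6-AC plasmids) and kept under G418 selection, seeded at 3.0 x 10^3 cells. IC50s from SRB antiproliferative assay.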

[14] = test system: HT-1080; assay: Antiproliferative activity against human wild type HT1080 cells after 72 hrs by SRB assay; type: functional, cell-based; settings: HT-1080, 72 h; procedure, shortened: as §1
[15] = test system: M21; assay: Antiproliferative activity against human M21 cells after 48 hrs by SRB assay; type: functional, cell-based; settings: M21, 48 h
Procedure, shortened: (§3)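 SRB assay run as in the NCI screen with slight modifications. Seeding: HT-29 5.0 x 10^3, M21 3.5 x 10^3, MCF7 7.5 x 10^3 cells; cells preincubated 24 h. Drug in DMSO added at 0.75 to 1.0 x 10^5 nM for 48 h. TCA fixation, sulforhodamine B staining, absorbance 530-565 nm. At least two experiments in triplicate; runs accepted only when relative SD < 10%.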

[16] = molecular target: T1, Cytochrome P450 1A1; assay: Prodrug conversion assessed as human supersomes CYP1A1-mediated 3,5-dimethoxyphenyl 4-(2-oxoimidazolidin-1-yl)benzenesulfonate formation after 4 hrs by HPLC-MS analysis; type: ADME; settings: recombinant enzyme
[17] = Selectivity ratio of IC50 for human M21 cells to IC50 for human MCF7 cells; type: functional; procedure, shortened: as §2
[18] = molecular target: T1, Cytochrome P450 1A1; assay: Prodrug activation assessed as human supersomes CYP1A1-mediated 3,4,5-trimethoxyphenyl 4-(2-oxoimidazolidin-1-yl)benzenesulfonate formation after 4 hrs by HPLC-MS analysis; type: ADME; settings: recombinant enzyme
[19] = test system: MCF7; assay: Antiproliferative activity against human MCF7 cells after 48 hrs by SRB assay; type: functional, cell-based; settings: MCF7, 48 h; procedure, shortened: as §3
[20] = molecular target: T1, Cytochrome P450 1A1; assay: Prodrug activation assessed as time required for human supersomes CYP1A1-mediated 3,4,5-trimethoxyphenyl 4-(2-oxoimidazolidin-1-yl)benzenesulfonate formation after 4 hrs by HPLC-MS analysis; type: ADME; settings: recombinant enzyme
[21] = test system: HT-29; assay: Antiproliferative activity against human HT-29 cells after 48 hrs by SRB assay; type: functional, cell-based; settings: HT-29, 48 h; procedure, shortened: as §3
[22] = Selectivity ratio of IC50 for human HT-29 cells to IC50 for human MCF7 cells; type: functional; procedure, shortened: as §2

Compound	IC50 [15]	Ratio IC50 [17]	IC50 [19]	IC50 [21]	Ratio IC50 [22]	other results
COc1cc(OC)cc(OS(=O)(=O)c2ccc(N3CCNC3=O)cc2)c1	–	–	–	–	–	IC50 [1]: 0.01 µM; Ratio IC50 [2]: 1.1; Ratio IC50 [3]: 2.5; IC50 [4]: 0.0065 µM; Ki [5]: Not Active; IC50 [6]: 0.004 µM; IC50 [7]: 0.0042 µM; IC50 [8]: 0.0087 µM; Ratio IC50 [9]: 1.5; IC50 [10]: 0.0023 µM; Ratio IC50 [11]: 1.8; IC50 [12]: 0.0055 µM; Ratio IC50 [13]: 1.8; IC50 [14]: 0.0054 µM
CCCCN1CCN(c2ccc(S(=O)(=O)Oc3cc(OC)cc(OC)c3)cc2)C1=O	> 100 µM	>5300	0.019 µM	36 µM	1900	IC50 [1]: > 100 µM; Ratio IC50 [2]: >420; Ratio IC50 [3]: >2900; IC50 [4]: 0.16 µM; Ki ([5]; read-out: Ki): 0.49 µM; IC50 [6]: 0.035 µM; Drug metabolism [16]: Metabolite_Detected; IC50 [7]: 81 µM; IC50 [8]: 0.24 µM; Ratio IC50 [9]: >630; IC50 [10]: 0.031 µM; Ratio IC50 [11]: >1900; IC50 [12]: 0.052 µM; Drug metabolism [18]: Metabolite_Notdetected; Ratio IC50 [13]: 2600; IC50 [14]: 29 µM; Time [20]: 15 min
CCCN1CCN(c2ccc(S(=O)(=O)Oc3cc(OC)c(OC)c(OC)c3)cc2)C1=O	3.9 µM	80	0.049 µM	5.6 µM	110	IC50 [1]: 6 µM; Ratio IC50 [2]: 130; Ratio IC50 [3]: 340; IC50 [4]: 0.026 µM; Ki ([5]; read-out: Ki): 0.24 µM; IC50 [6]: 0.018 µM; IC50 [7]: 82 µM; IC50 [8]: 0.049 µM; Ratio IC50 [9]: 240; IC50 [10]: 0.016 µM; Ratio IC50 [11]: 1300; IC50 [12]: 0.005 µM; Drug metabolism [18]: Metabolite_Detected; Ratio IC50 [13]: 5100; IC50 [14]: 6.7 µM; Time [20]: 15 min
Cc1cccc(OS(=O)(=O)c2ccc(N3CCN(C)C3=O)cc2)c1	2.3 µM	0.5	5.1 µM	4.3 µM	0.9	–
COc1ccc(OS(=O)(=O)c2ccc(N3CCN(C)C3=O)cc2)cc1OC	8.5 µM	0.72	12 µM	12 µM	1	–
COc1cc(OS(=O)(=O)c2ccc(N3CCN(C)C3=O)cc2)cc(OC)c1OC	0.054 µM	0.5	0.12 µM	0.062 µM	0.5	–
CN1CCN(c2ccc(S(=O)(=O)Oc3cc(Cl)c(Cl)cc3Cl)cc2)C1=O	0.42 µM	0.7	0.63 µM	0.6 µM	1	–
CCCCN1CCN(c2ccc(S(=O)(=O)Oc3cc(Br)cc(Br)c3)cc2)C1=O	> 100 µM	>1700	0.058 µM	43 µM	740	–
CCCN1CCN(c2ccc(S(=O)(=O)Oc3cccc(C)c3)cc2)C1=O	28 µM	0.3	86 µM	65 µM	0.8	–
CCCN1CCN(c2ccc(S(=O)(=O)Oc3ccc(C)cc3)cc2)C1=O	28 µM	0.4	64 µM	25 µM	0.4	–
CCCCN1CCN(c2ccc(S(=O)(=O)Oc3cc(Cl)cc(Cl)c3)cc2)C1=O	58 µM	970	0.06 µM	> 100 µM	>1700	–
CCCN1CCN(c2ccc(S(=O)(=O)Oc3ccc(Cl)cc3)cc2)C1=O	34 µM	1.9	18 µM	15 µM	0.8	–
CN1CCN(c2ccc(S(=O)(=O)Oc3cccc(Cl)c3)cc2)C1=O	1.6 µM	0.7	2.2 µM	2.1 µM	0.9	–
CCCCN1CCN(c2ccc(S(=O)(=O)Oc3cc(F)cc(F)c3)cc2)C1=O	> 100 µM	>250	0.4 µM	> 100 µM	>250	–
CCN1CCN(c2ccc(S(=O)(=O)Oc3cccc(Cl)c3)cc2)C1=O	3.9 µM	0.7	5.4 µM	6.8 µM	1.3	–
CCCCN1CCN(c2ccc(S(=O)(=O)Oc3ccc(F)c(F)c3)cc2)C1=O	> 100 µM	>130	0.76 µM	> 100 µM	>130	–
Cc1ccc(OS(=O)(=O)c2ccc(N3CCN(C)C3=O)cc2)c(C)c1	1.8 µM	0.7	2.5 µM	3 µM	1.2	–
CCCN1CCN(c2ccc(S(=O)(=O)Oc3ccc(OC)cc3)cc2)C1=O	23 µM	1.2	20 µM	16 µM	0.8	–
CCCN1CCN(c2ccc(S(=O)(=O)Oc3ccc(F)cc3)cc2)C1=O	14 µM	0.4	33 µM	23 µM	0.7	–
COc1ccccc1OS(=O)(=O)c1ccc(N2CCN(C)C2=O)cc1	21 µM	0.8	26 µM	26 µM	1	–
